# NR2E3 ag-1 = human photoreceptor-specific nuclear receptor agonism; 0.35% of 360,000 active; AID 602229; Q9Y5X4; inhibition of corepressor binding, % at 3.98 µM; CHO-S Gal4-NCOR/VP16-NR2E3 two-hybrid, luciferase;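 active means inhibition above the mean of all tested compounds plus 3 SD, cut at about 70% in these data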;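 further: 0% = DMSO with NR2E3 transfected cells and 100% = cells lacking NR2E3 construct; higher means lower luciferase signal from less NR2E3 corepressor binding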
# Target sequence (Q9Y5X4 whole entry, looked up, the tested form may be a part): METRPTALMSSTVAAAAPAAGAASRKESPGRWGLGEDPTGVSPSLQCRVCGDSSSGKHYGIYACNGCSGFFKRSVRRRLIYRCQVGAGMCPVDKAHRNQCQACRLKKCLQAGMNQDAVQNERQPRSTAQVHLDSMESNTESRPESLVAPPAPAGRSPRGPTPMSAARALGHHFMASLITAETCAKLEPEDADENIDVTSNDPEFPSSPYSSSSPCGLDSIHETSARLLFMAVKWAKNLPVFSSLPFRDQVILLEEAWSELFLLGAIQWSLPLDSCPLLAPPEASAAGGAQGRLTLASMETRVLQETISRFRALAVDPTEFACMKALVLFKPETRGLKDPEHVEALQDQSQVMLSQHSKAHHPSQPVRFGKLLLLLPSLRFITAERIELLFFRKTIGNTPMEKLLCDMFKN
# SMARCA2 act = increases SMARCA2 function in MMTV reporter cells. AID 652017. MG213 cells, MMTV-luciferase reporter, dexamethasone, overnight. activation, % at 9.1 µM. 1% of 370,000 active; in the data active means activation above about 7.8%;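 further: 0% = vehicle wells and 100% = reference activator wells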
# DAX1 inh-1 = DAX1 (NR0B1) inhibition, primary screen; HEK293T StAR-luciferase reporter, SF-1/DAX-1 repression relief; inhibition, % at 6.8 µM; 1.1% of 370,000 active;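 active means inhibition above the mean over all tested compounds plus 3 SD, cut at about 3.6% in these data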;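 further: 0% = DAX-1 cells with DMSO and 100% = cells lacking DAX-1 with DMSO; higher inhibition means more luminescence from relief of DAX-1 repression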
# NR2E3 ag-2 = agonists of human nuclear receptor NR2E3; GST-NR2E3/biotin-RetCOR TR-FRET, 1536-well; inhibition of corepressor binding, % at 4.78 µM; 0.12% of 320,000 active;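 active means percent inhibition above the cutoff of mean plus 3 SD of all tested compounds, set per screening campaign, cut at about 20% in these data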;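 further: 0% = DMSO wells and 100% = biotin wells as full block of FRET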
#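 Assay system: NR2E3–RetCOR corepressor complex. Quantity: 1.35 nM GST-NR2E3. Buffer or medium: pH 7.5 Tris-based buffer. Reagent: biotinylated RetCOR corepressor at 7 nM final. Schedule: 5 h at 4 °C. Detection: TR-FRET, emission read at 617 and 671 nm. Replicates: one well per compound, singlicate testing.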
# DAX1 inh-2 = inhibits human nuclear receptor DAX1; P51843; HEK293 Gal4-DAX1 luciferase reporter, luminescence; inhibition, % at 6.75 µM; 0.99% of 340,000 active; AID 504766;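 active means inhibition above the mean over all tested compounds plus 3 SD, cut at about 4.2% in these data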;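 further: 0% = DAX1-transfected cells with DMSO and 100% = empty-vector control cells with DMSO; inhibition shows as a rise in luminescence from relieved DAX1 repression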
# GASC-1 inh = blocks human GASC-1 demethylase activity; inhibition, % at 2.35 µM; GST-JMJD2C(1-420) H3K9me3 demethylation, DELFIA europium; AID 2099; Q9H3R0; 0.069% of 330,000 active;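 active means more than half of a compound's replicate wells show inhibition beyond 50%, single wells judged on their own value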;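 further: signal counts dimethyl H3K9 product captured on neutravidin plate; 0% = median of DMSO wells and 100% = 0.3 times that DMSO median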
# DAX1 conf = NR0B1 (human) inhibition, confirmation. shares compounds with DAX1 inh-1. HEK293T StAR-promoter luciferase reporter, SF-1/DAX-1 repression. inhibition, % at 6.8 µM. 87% of 2,400 active. AID 652134;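 active means inhibition above the average of every tested compound plus 3 SD, cut at about 3.8% in these data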;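 further: 0% = DAX-1 cells with DMSO and 100% = no DAX-1 control cells with DMSO; active compounds raise luminescence by relieving repression of the StAR reporter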
# SF1 mutant ctr = nonselective inhibitor or artifact in SF-1 mutant DAX1 counter-screen; HEK293 StAR-luciferase, SF-1 AF2 mutant, luminescence; shares compounds with DAX1 inh-1; inhibition, % at 6.8 µM; 78% of 2,400 active; AID 652136;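 active means inhibition above the mean of all tested compounds plus 3 SD, cut at about 3% in these data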;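 further: 0% = DAX-1 transfected cells with DMSO and 100% = cells without DAX-1 with DMSO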
# * marks the source's active call; other numbers are inactive results; nt = not tested or not shown. Compounds with a hit are over-represented: about 3.2% of the library has one in this group of screens.
SMILES,NR2E3 ag-1,SMARCA2 act,DAX1 inh-1,NR2E3 ag-2,DAX1 inh-2,GASC-1 inh,DAX1 conf,SF1 mutant ctr
Cc1ccc2nc(-c3cccc(Br)c3)c(CC3CCCCC3)n2c1,-105,0,6.4*,nt,nt,nt,5.1*,5.6*
COc1nc(OC)nc(N2CCC(C(=O)NCc3ccccc3OC)CC2)n1,nt,-6,0,nt,nt,nt,nt,nt
COCCCNC(=O)C[C@H]1C[C@@]2(C(=O)OC)C(=C[C@H](C(C)C)O[C@@H]2C2CC2)N(Cc2ccc3c(c2)OCO3)C1=O,nt,0,-1,nt,nt,nt,nt,nt
CCOc1ccccc1C(=O)Nc1ccc2nc(C)[nH]c(=O)c2c1,nt,-7,-1,nt,nt,nt,nt,nt
O=C(C1CCCN1S(=O)(=O)c1ccc(Cl)s1)N1CCN(c2ccccc2)CC1 (stereo not given),nt,-3,0,nt,nt,nt,nt,nt
COc1ccc(/C(N)=N/OC(=O)c2cccs2)cc1,-147,1,5.2*,-1,1,2,14*,9.6*
O=S1(=O)C=CCN1Cc1cn(Cc2ccc(C(F)(F)F)cc2)nn1,nt,-3,0,nt,nt,nt,nt,nt
COc1ccc(-c2cc(OC)c3ccccc3n2)cc1,-25,0,0,-2,2,11,nt,nt
CCOC(=O)[C@@]12CCCC=C1N(CCc1ccc(Cl)cc1)C(=O)[C@H]2CC(=O)NCc1ccc(C)o1,nt,-3,-1,nt,nt,nt,nt,nt
COCC(=O)N/N=C\c1ccccc1OC/C=C/c1ccccc1,-120,3,8.1*,-2,1,-5,4,4.8*
O=c1cc(-c2ccccc2)oc2c1ccc1ccccc12,nt,6,-1,nt,nt,nt,nt,nt
CS(=O)(=O)N1CCN(c2ccc(NC(=O)c3ccc(-c4ccc(Cl)cc4)o3)cc2)CC1,-17,-2,0,1,0,-11,nt,nt
CC(C)N1CCCCC(NC(=O)Cc2ccccc2)C1=O (stereo not given),nt,-5,0,nt,nt,nt,nt,nt
O=C(NNC(=S)Nc1ccccc1Cl)c1ccccc1Br,-106,4,15*,nt,1,-3,12*,6.1*
COc1ccc(-c2cn3nc(SCC(=O)NCC4CCCO4)ccc3n2)cc1 (stereo not given),-85,2,13*,3,0,6,8.5*,4.0*
Clc1cccc(-c2cc3nc4c(c(NCc5ccco5)n3n2)CCCC4)c1,-170,6,4.5*,2,1,8,12*,4.8*
O=S(=O)(Nc1cccc(-c2ccc(N3CCCCCC3)nn2)c1)c1ccc(F)cc1,-42,2,5.7*,3,2,-30,2,3
COc1ccc(-c2nc(-c3ccc(Br)o3)no2)cc1,-89,1,7.3*,0,3,-3,14*,3.5*
CC(=NNC(=O)c1cccs1)c1ccc2c(c1)OCCO2,-114,5,7.2*,nt,4,nt,7.8*,2.9*
Clc1ccc(CN2CCN(N=Cc3c4ccccc4cc4ccccc34)CC2)cc1,nt,-4,0,nt,nt,nt,nt,nt
Cc1ccc(OCc2nc(-c3ccccn3)no2)cc1,-108,4,5.1*,1,0,4,16*,7.2*
COc1ccc(-c2cc3nc(C)cc(N)n3n2)cc1,-164,3,5.4*,1,-3,7,18*,8.9*
O=C(Nc1ccc2c(c1)CCC2)c1ccccc1Br,-136,5,6.8*,-2,7.6*,-3,14*,6.6*
O=C1SC(SC(=Nc2ccccc2)Nc2ccccc2)C(=O)N1c1ccccc1 (stereo not given),-125,-1,5.9*,3,3,4,2,1
Clc1ccc(-c2cn3ccccc3n2)cc1,-153,3,2,3,0,-9,nt,nt
C/C(=N\NC(=O)c1ccc(C)cc1)c1c(C)[nH]n(-c2ccccc2)c1=O,-50,-1,0,nt,1,-8,nt,nt

# Screening results (PubChem BioAssay)
